Source: ChEMBL document CHEMBL1124804, “Substituted vitamin K epoxide analogues. New competitive inhibitors and substrates of vitamin K1 epoxide reductase” (J Med Chem, 1990)

molecular target: T1, Vitamin K epoxide reductase complex subunit 1 (Bos taurus, UniProt Q6B4J2); assay: Apparent kinetic constant for Vitamin K epoxide reductase
T1 sequence (Q6B4J2 whole entry): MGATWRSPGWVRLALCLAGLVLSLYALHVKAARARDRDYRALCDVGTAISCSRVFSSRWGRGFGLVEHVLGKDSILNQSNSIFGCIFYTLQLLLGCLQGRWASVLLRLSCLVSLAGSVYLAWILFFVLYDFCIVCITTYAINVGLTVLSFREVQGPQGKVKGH
Summary of the method: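 Beef liver microsomes (0.8 mg) as vitamin K1 epoxide reductase source, 0.02% Emulgen 911. Vitamin K1 epoxide varied (10, 12.5, 16.5, 25, 40 μM) with 5 mM DTT, analogue at 0, 20, 40, 60 μM. Double-reciprocal plots built; Ki taken from replots of Km,app against analogue concentration. Also run at 40 μM epoxide with DTT varied 0.33–2.0 mM.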

| Ki | Structure (SMILES) |
| --- | --- |
| 74 µM | C/C(=C\CC12OC1(CCl)C(=O)c1ccccc1C2=O)CCCC(C)CCCC(C)CCCC(C)C (stereo not drawn) |
| 17 µM | C/C(=C\CC12OC1(CF)C(=O)c1ccccc1C2=O)CCCC(C)CCCC(C)CCCC(C)C (stereo not drawn) |
| 26 µM | C/C(=C\CC12OC1(C=O)C(=O)c1ccccc1C2=O)CCCC(C)CCCC(C)CCCC(C)C (stereo not drawn) |
| 43 µM | C/C(=C\C(O)C12OC1(C)C(=O)c1ccccc1C2=O)CCCC(C)CCCC(C)CCCC(C)C (stereo not drawn) |
| 8 µM | C/C(=C\CC12OC1(CO)C(=O)c1ccccc1C2=O)CCCC(C)CCCC(C)CCCC(C)C (stereo not drawn) |
| 63 µM | CC(C)CCCC(C)CCCC(C)CCCC(C)CC(O)C12OC1(C)C(=O)c1ccccc1C2=O (stereo not drawn) |
| 63 µM | C/C(=C\CC12OC1(C(F)F)C(=O)c1ccccc1C2=O)CCCC(C)CCCC(C)CCCC(C)C (stereo not drawn) |
| 100 µM | CC(C)CCCC(C)CCCC(C)CCCC(C)CC(F)C12OC1(C)C(=O)c1ccccc1C2=O (stereo not drawn) |
